Test results taken from ChEMBL document CHEMBL2401672, “2-[(3aR,4R,5S,7aS)-5-{(1S)-1-[3,5-bis(trifluoromethyl)phenyl]-2-hydroxyethoxy}-4-(2-methylphenyl)octahydro-2H-isoindol-2-yl]-1,3-oxazol-4(5H)-one: a potent human NK1 receptor antagonist with multiple clearance pathways” (J Med Chem, 2013).
Active and inactive are the calls of the source. The rule behind the calls is not given here.

Columns and labels:
[1] = Metabolic stability in human hepatocytes assessed as compound remaining at 1 uM after 24 hrs; assay type: ADME, cell-based, Hepatocyte; details: read-out: Stability
Method in brief: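 Tritium-labelled compound at 1 μM was incubated with cultured human hepatocytes (300 000 cells per incubation) for 24 h, followed by metabolite profiling.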

[2] = system: Gerbillinae; assay: Antagonist activity at NK1 receptor in iv dosed gerbil assessed as inhibition of GR73632-induced foot tapping after 1 hr; assay type: functional; details: read-out: ID50 (the source's name)
Method in brief: (§1)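 Gerbils received the antagonist iv 1 h before central administration of the NK1 agonist GR73632. Hind-foot tapping was scored. ID50 (mg/kg) was derived for blockade of tapping, and plasma and brain IC50 (nM) were derived from drug levels at 1 h […].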

[3] = Plasma clearance in monkey at 0.5 mg/kg, iv and 1 mg/kg, po; assay type: ADME, organism-based, Macaca mulatta; details: rhesus monkey
Method in brief: (§2)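 Rat PK used 1 mg/kg iv and 2 mg/kg po, while dog and monkey received 0.5 mg/kg iv and 1 mg/kg po. Oral dosing was given as a solution, either in ethanol/PEG400/water (20:40:40, v/v/v) or in Inwittor 742/Tween 80, depending on the compound. Plasma CLp, Vdss, t1/2 and F% were derived from these studies.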

[4] = Oral bioavailability in rat at 2 mg/kg; assay type: ADME, organism-based; details: in vivo; method in brief: as §2
[5] = molecular target: Cytochrome P450 2C9 (Homo sapiens, UniProt P11712); assay: Inhibition of human CYP2C9; assay type: ADME
Chain of Cytochrome P450 2C9 (P11712 whole entry): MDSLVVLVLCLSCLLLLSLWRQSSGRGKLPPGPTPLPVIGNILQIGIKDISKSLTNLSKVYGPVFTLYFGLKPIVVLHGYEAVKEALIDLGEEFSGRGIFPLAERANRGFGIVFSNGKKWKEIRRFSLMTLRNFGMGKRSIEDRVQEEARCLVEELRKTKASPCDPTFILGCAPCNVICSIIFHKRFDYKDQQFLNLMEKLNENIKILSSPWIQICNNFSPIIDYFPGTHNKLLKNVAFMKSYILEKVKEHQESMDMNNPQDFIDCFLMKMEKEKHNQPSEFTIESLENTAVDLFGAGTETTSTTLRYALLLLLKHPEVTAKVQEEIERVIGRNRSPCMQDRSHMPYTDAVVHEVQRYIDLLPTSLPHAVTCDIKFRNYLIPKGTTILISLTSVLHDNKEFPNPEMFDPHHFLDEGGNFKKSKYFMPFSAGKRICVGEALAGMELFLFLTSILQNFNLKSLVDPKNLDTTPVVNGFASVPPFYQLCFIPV

[6] = molecular target: T1, Nuclear receptor subfamily 1 group I member 2 (Homo sapiens, UniProt O75469); assay: Agonist activity at human PXR at 3.4 uM relative to rifampicin
T1 sequence (O75469 whole entry): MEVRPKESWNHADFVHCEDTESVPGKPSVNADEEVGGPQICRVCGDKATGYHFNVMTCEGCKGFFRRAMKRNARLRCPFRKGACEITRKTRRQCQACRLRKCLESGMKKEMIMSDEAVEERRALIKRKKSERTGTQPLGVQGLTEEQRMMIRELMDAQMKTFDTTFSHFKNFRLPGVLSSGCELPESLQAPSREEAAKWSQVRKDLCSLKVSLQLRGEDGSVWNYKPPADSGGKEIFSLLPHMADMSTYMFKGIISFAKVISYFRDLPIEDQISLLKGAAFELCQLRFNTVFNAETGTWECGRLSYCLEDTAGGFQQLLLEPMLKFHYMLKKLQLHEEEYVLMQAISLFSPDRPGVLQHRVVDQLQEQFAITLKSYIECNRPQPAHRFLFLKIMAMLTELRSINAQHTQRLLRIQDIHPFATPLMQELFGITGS
Method in brief: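 PXR agonism was measured in human hepatocytes with test compound at 3.4 μM, and the response was expressed as % relative to rifampicin.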

[7] = Oral bioavailability in monkey 1 mg/kg; assay type: ADME, organism-based, Macaca mulatta; details: rhesus monkey, in vivo; method in brief: as §2
[8] = molecular target: Cytochrome P450 3A4 (Homo sapiens, UniProt P08684); assay: Inhibition of human CYP3A4; assay type: ADME
Chain of Cytochrome P450 3A4 (P08684 whole entry): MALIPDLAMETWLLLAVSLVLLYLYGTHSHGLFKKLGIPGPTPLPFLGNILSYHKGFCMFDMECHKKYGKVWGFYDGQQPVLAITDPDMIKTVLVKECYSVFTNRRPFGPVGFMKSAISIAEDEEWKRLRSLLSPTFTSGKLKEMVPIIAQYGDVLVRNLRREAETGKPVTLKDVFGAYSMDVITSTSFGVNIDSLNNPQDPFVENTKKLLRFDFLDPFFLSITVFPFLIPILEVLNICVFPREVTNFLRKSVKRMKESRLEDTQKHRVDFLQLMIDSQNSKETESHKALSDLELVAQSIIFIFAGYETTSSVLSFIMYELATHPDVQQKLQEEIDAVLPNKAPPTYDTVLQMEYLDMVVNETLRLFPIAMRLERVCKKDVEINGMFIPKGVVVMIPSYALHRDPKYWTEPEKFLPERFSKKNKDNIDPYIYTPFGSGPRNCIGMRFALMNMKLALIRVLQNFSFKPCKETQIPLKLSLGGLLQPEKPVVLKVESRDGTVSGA

[9] = molecular target: T2, Cytochrome P450 2C8 (Homo sapiens, UniProt P10632); assay: Inhibition of human CYP2C8; assay type: ADME
T2 sequence (P10632 whole entry): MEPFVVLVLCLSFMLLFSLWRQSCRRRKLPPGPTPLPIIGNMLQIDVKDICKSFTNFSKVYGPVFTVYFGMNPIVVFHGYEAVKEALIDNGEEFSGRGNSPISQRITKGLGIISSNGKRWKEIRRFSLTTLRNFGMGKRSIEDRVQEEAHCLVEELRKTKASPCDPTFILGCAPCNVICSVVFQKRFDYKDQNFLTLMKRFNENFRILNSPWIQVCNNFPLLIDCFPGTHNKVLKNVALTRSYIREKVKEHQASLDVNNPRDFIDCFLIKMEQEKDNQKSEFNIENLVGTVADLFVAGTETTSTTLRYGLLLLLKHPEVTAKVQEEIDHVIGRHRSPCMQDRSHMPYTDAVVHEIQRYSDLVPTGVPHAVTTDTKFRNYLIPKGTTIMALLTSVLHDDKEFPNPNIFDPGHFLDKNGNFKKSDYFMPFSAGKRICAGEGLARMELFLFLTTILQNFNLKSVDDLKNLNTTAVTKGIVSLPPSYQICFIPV

[10] = Volume of distribution at steady state in rat at 1 mg/kg, iv and 2 mg/kg, po; assay type: ADME, organism-based; details: in vivo, read-out: Vdss; method in brief: as §2
[11] = system: Rhesus monkey; assay: Ex vivo NK1 receptor occupancy in rhesus monkey brain assessed as concentration required for 50% occupancy at 13 nM plasma concentration by PET imaging analysis; assay type: functional, Macaca mulatta
[12] = molecular target: T3, Substance-K receptor (Homo sapiens, UniProt P21452); assay: Binding affinity to human NK2 receptor
T3 sequence (P21452 whole entry): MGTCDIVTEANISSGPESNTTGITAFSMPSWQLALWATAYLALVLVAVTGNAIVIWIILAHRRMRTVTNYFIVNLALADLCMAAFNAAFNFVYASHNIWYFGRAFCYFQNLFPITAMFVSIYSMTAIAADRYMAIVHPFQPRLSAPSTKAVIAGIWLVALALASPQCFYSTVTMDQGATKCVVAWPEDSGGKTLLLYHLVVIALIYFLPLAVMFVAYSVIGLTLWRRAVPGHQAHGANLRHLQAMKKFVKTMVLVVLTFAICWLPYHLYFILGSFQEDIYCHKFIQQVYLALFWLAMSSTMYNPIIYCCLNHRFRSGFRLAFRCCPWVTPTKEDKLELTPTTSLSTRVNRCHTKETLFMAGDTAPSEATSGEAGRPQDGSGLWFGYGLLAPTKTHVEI

[13] = system: Rhesus monkey; assay: Ex vivo NK1 receptor occupancy in rhesus monkey brain assessed as concentration required for 90% occupancy at 67 nM plasma concentration by PET imaging analysis; assay type: functional, Macaca mulatta
[14] = Plasma clearance in dog at 0.5 mg/kg, iv and 1 mg/kg, po; assay type: ADME, organism-based, Canis lupus familiaris; method in brief: as §2
[15] = Volume of distribution at steady state in dog at 0.5 mg/kg, iv and 1 mg/kg, po; assay type: ADME, organism-based, Canis lupus familiaris; details: in vivo, read-out: Vdss; method in brief: as §2
[16] = Plasma clearance in rat at 1 mg/kg, iv and 2 mg/kg, po; assay type: ADME, organism-based; method in brief: as §2
[17] = system: Gerbillinae; assay: Antagonist activity at NK1 receptor in iv dosed gerbil plasma assessed as inhibition of GR73632-induced foot tapping after 1 hr; assay type: functional, organism-based; method in brief: as §1
[18] = system: Gerbillinae; assay: Antagonist activity at NK1 receptor in iv dosed gerbil assessed as inhibition of GR73632-induced foot tapping; assay type: functional, organism-based; method in brief: as §1
[19] = system: Gerbillinae; assay: Antagonist activity at NK1 receptor in iv dosed gerbil brain assessed as inhibition of GR73632-induced foot tapping after 1 hr; assay type: functional, organism-based; method in brief: as §1
[20] = Half life in dog at 0.5 mg/kg, iv and 1 mg/kg, po; assay type: ADME, organism-based, Canis lupus familiaris; details: in vivo; method in brief: as §2
[21] = Half life in rat at 1 mg/kg, iv and 2 mg/kg, po; assay type: ADME, organism-based; details: in vivo; method in brief: as §2
[22] = molecular target: T4, Substance-P receptor (Homo sapiens, UniProt P25103); assay: Antagonist activity at human NK1 receptor expressed in CHO cells assessed as IP1 generation measured as remaining substance P response at 100 nM
T4 sequence (P25103 whole entry): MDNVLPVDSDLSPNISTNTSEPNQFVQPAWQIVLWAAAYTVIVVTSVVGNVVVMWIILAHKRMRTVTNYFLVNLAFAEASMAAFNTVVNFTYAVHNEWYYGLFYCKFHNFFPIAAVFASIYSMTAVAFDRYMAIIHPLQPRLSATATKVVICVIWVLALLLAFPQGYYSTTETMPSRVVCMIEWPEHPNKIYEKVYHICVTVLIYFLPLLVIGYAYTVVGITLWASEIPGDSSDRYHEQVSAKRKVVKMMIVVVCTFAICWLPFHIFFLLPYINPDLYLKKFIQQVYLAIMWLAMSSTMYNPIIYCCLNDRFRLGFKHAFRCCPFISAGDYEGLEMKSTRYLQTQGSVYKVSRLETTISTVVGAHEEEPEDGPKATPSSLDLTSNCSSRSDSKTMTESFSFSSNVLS

[23] = Volume of distribution at steady state in monkey at 0.5 mg/kg, iv and 1 mg/kg, po; assay type: ADME, organism-based, Macaca mulatta; details: rhesus monkey, in vivo, read-out: Vdss; method in brief: as §2
[24] = molecular target: Cytochrome P450 2D6 (Homo sapiens, UniProt P10635); assay: Inhibition of human CYP2D6; assay type: ADME
Chain of Cytochrome P450 2D6 (P10635 whole entry): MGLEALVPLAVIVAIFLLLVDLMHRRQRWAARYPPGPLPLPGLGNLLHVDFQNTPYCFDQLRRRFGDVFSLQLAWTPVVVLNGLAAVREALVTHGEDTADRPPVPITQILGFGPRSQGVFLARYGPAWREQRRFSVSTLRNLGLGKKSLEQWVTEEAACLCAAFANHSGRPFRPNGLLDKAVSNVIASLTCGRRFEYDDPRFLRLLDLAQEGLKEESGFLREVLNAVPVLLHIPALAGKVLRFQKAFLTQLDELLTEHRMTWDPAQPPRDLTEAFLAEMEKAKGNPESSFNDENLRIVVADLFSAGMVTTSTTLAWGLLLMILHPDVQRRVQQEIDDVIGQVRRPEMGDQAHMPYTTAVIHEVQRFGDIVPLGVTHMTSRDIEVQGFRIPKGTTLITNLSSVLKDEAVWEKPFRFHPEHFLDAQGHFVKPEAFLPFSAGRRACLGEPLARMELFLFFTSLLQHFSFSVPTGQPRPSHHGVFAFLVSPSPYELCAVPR

[25] = molecular target: T5, Neuromedin-K receptor (Homo sapiens, UniProt P29371); assay: Binding affinity to human NK3 receptor
T5 sequence (P29371 whole entry): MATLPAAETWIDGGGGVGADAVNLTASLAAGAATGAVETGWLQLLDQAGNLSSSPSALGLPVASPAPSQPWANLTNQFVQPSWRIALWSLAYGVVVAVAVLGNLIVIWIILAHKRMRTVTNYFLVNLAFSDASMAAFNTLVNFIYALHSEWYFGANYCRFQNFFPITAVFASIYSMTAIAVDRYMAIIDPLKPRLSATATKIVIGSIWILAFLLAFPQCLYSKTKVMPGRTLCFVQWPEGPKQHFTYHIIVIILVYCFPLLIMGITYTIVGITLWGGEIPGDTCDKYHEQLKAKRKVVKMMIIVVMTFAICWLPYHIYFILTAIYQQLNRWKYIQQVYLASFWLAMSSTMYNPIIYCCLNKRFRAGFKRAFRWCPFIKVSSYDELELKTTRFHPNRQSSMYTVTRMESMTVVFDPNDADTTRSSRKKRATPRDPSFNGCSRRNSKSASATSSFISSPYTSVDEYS

[26] = Oral bioavailability in dog 1 mg/kg; assay type: ADME, organism-based, Canis lupus familiaris; details: in vivo; method in brief: as §2
[27] = molecular target: T4, Substance-P receptor; assay: Displacement of [125I]substance P from human NK1 receptor expressed in CHO cells in presence of human serum; assay type: cell-based
Method in brief: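 Inhibition of [¹²⁵I]substance P binding to human NK1 receptor in vitro, with 50% human serum added to the binding medium; IC₅₀ (nM) derived.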

[28] = Half life in monkey at 0.5 mg/kg, iv and 1 mg/kg, po; assay type: ADME, organism-based, Macaca mulatta; details: rhesus monkey, in vivo; method in brief: as §2

## Cc1ccccc1[C@H]1[C@@H]2CN(C3=NC(=O)CO3)C[C@H]2CC[C@@H]1O[C@H](CO)c1cc(C(F)(F)F)cc(C(F)(F)F)c1
[1]
  remaining at 24 h, 1 µM: 68%
[2]
  ED50: 0.03 mg/kg
[3]
  clearance: 8 mL/min/kg
[4]
  bioavailability: 92%
[5]
  IC50: 41000 nM
[6]
  Activity: 14%
[7]
  bioavailability: 66%
[8]
  IC50: 15000 nM
[9]
  IC50: 21000 nM
[10]
  Vd: 3.1 L/kg
[11]
  Occ50: 13 nM
[12]
  IC50: 7200 nM
[13]
  Occ90: 22 nM
[14]
  clearance: 1.4 mL/min/kg
[15]
  Vd: 1.2 L/kg
[16]
  clearance: 7.5 mL/min/kg
[17]
  IC50: 5 nM
[18]
  inhibition: Active
[19]
  IC50: 8 nM
[20]
  half-life: 11 h
[21]
  half-life: 4.7 h
[22]
  residual activity: 3%
[23]
  Vd: 5.7 L/kg
[24]
  IC50: 61000 nM
[25]
  IC50: 2500 nM
[26]
  bioavailability: 38%
[27]
  IC50: 0.75 nM
[28]
  half-life: 13 h

## C[C@@H](O[C@H]1CC[C@@H]2CN(C3=CC(=O)CC3)C[C@H]2[C@@H]1c1ccc(F)cc1)c1cc(C(F)(F)F)cc(C(F)(F)F)c1 [SERLOPITANT]
[2]
  ED50: 0.08 mg/kg
[4]
  bioavailability: 40%
[11]
  Occ50: 9 nM
[12]
  IC50: 2400 nM
[13]
  Occ90: 67 nM
[18]
  inhibition: Active
[19]
  IC50: 7.7 nM
[22]
  residual activity: 5%
[25]
  IC50: 2400 nM
